UBC13 polyUb – UBC13 polyubiquitin chain formation inhibitors, primary screen, biochemical, TR-FRET, uHTS; Ubiquitin-conjugating enzyme E2 N (Homo sapiens), P61088; inhibition, % at 20 µM; actives 0.47% (n = 330,000); AID 485273, 2010; in the data active = inhibition above about 45%, passing the limit was not always enough
Target sequence (P61088 whole entry, looked up): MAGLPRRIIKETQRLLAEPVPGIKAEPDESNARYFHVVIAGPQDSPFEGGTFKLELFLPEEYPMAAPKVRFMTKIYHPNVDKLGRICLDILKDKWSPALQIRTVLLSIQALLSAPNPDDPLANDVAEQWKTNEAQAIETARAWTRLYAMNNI
Apaf1 inhib – inhibitors of human Apaf-1 apoptosome, primary screen, biochemical, DEVD-Rh110 fluorescence, uHTS; Apoptotic protease-activating factor 1 (Homo sapiens), O14727; reconstituted apoptosome caspase-3 activity; inhibition, % at 20 µM; actives 0.71% (n = 330,000); AID 489030, 2010; active = inhibition of at least 40% at 20 µM;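 note: plate controls were DMSO wells for no effect and DEVD-CHO caspase inhibitor wells for full effect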
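System – cell-free apoptosome with Apaf-1, procaspase-3 and caspase-9 · Buffer or medium – pH 7.5 Hepes buffer with CHAPS, BSA, DTT · Also added – cytochrome c with DEVD-Rh110 · Times – 30 min compound preincubation, 50 min activation, room temperature · Technique – Rh110 fluorescence intensity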
SENP6 inh – SENP6 protease inhibitors, primary screen, biochemical, luminescence, uHTS. Sentrin-specific protease 6 (Homo sapiens), Q9GZR1. Recombinant SENP6 catalytic domain, aminoluciferin luminescence. inhibition, % at 10 µM. actives 1.8% (n = 330,000). AID 2599, 2010;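 active = inhibition above about 50% at the single tested dose, limit read from the data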;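 note: plate controls were DMSO wells with enzyme for no effect and DMSO wells lacking enzyme for full effect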
Target sequence (Q9GZR1 628-1112 limits assumed): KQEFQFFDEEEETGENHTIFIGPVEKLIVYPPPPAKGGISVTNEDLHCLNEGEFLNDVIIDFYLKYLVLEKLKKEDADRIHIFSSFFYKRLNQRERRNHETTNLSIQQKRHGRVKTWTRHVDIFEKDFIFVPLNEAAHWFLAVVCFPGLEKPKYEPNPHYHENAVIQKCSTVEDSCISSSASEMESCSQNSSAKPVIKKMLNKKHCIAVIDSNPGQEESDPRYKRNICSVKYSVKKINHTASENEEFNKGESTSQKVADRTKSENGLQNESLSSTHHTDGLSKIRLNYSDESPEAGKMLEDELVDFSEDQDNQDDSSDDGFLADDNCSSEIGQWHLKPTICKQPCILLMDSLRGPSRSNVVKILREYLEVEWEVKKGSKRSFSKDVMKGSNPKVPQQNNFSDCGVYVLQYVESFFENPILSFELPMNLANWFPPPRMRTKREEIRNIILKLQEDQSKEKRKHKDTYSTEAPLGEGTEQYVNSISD
SENP7 block – SENP7 protease inhibitors, primary screen, biochemical, luminescence, uHTS; Sentrin-specific protease 7 (Homo sapiens), Q9BQF6; inhibition, % at 5 µM; actives 1.5% (n = 330,000); AID 434973, 2010; recombinant SENP7, Z-RLRGG-aminoluciferin luminescence, 40 min;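 active = inhibition above about 50% at the single test dose, limit read from the data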;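 note: plate controls were DMSO with enzyme for no effect and no enzyme buffer wells for full effect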
SENP8 block-1 – SENP8 protease inhibitors, primary screen, biochemical, luminescence | purified SENP8, Z-RLRGG-aminoluciferin cleavage | inhibition, % at 10 µM | actives 1.2% (n = 330,000) | AID 2540, 2010; in the data active = inhibition above about 50%
SENP8 block-2 – human SENP8 protease inhibitors, primary screen, biochemical, fluorescence, Nedd8 protein substrate, uHTS; Sentrin-specific protease 8 (Homo sapiens), Q96LD8; recombinant SENP8; inhibition, % at 20 µM; actives 0.64% (n = 360,000); AID 602440, 2012; in the data active = inhibition mostly above about 40%, no sharp cut-off; inactive = mostly below about 27%
SENP8 inh conf – human SENP8 protease inhibitors, confirmation, biochemical, Nedd8 protein substrate, single concentration; purified SENP8, Nedd8-AMC/pro-Nedd8 cleavage fluorescence, 30 min; shares compounds with SENP8 block-2; inhibition, % at 25 µM; actives 15% (n = 1,400); in the data active = inhibition mostly above about 39%, no sharp cut-off; inactive = mostly below about 34%
* = called active by the depositor; i = inactive; . = no result given. Rows were chosen to be rich in hits. Some 3% of all compounds tested hit in one or more screens of this group.

SMILES | UBC13 polyUb | Apaf1 inhib | SENP6 inh | SENP7 block | SENP8 block-1 | SENP8 block-2 | SENP8 inh conf
O=C(c1ccccc1)[C@@H]1[C@@H](C(=O)c2ccc(F)cc2)[C@@]2(C(=O)Nc3ccccc32)[C@H]2c3ccccc3C=CN12 | -13 | 64* | 64* | 13 | 28 | 54* | 66*
C[C@H]1CN([C@@H](C)CO)S(=O)(=O)c2ccc(-c3ccncc3)cc2O[C@H]1CN(C)C(=O)c1cccc(F)c1 | . | . | . | . | . | 2 | .
CCC1CCCCN1C(=O)CCc1nnc(Cc2cc(OC)ccc2OC)o1 (centres undefined) | 6 | 6 | -10 | 0 | -3 | 26 | .
C/C(=C\C(=O)c1ccccc1)Nc1ccc(O)cc1 | -7 | 10 | 9 | 17 | -5 | 84* | 16
Oc1ccc(N2CCN(Cc3ccc(OCCCN4CCCCC4)cc3)CC2)cc1 | 13 | 14 | 9 | -9 | -3 | 40* | 13
CC(C)C(=O)Nc1ccccc1C(=O)N/N=C/c1ccc([N+](=O)[O-])cc1 | -5 | 5 | -2 | 1 | -2 | 18 | .
COc1cccc2c1OCC(C(=O)Nc1nccs1)=C2 | 0 | 12 | 10 | 6 | -5 | -30 | .
COc1ccc2nc3c(cc2c1)c(NC(=O)CC(C)C)nn3CC(C)C | 10 | 8 | 5 | -2 | 0 | -280 | .
COc1cc(C=NNC(=O)Cn2nc(C)cc2C)ccc1OC(=O)C1CC1 | 4 | -8 | 0 | 0 | 10 | 9 | .
O=C(Cc1cccc2ccccc12)NN=Cc1ccc2c(c1)CCC2 | . | . | . | . | . | 18 | .
COc1ccc(CCNC(=O)C2CCN(S(=O)(=O)c3cnc[nH]3)CC2)cc1OC | 0 | -1 | -2 | 0 | 6 | 40* | 18
C#CCOCCOCCOCCNc1nc(N2CCN(C(=O)[C@H](CCCCN)n3cc(CN)nn3)CC2)nc(N2CCN(C(=O)[C@H](CO)n3cc([C@@H](N)C(C)C)nn3)CC2)n1 | 6 | 13 | -14 | 0 | -3 | 21 | .
Cc1cc(-c2nc3ccccc3s2)ccc1N | . | . | . | . | . | i | .
CC(C)C[C@H](NC(=O)N1CC(=O)Nc2ccccc21)C(=O)N[C@H](Cc1c[nH]c2ccccc12)C(=O)O | -17 | 5 | 0 | 7 | -11 | 51* | 5
CCNc1nc(NC(C)C)nc(N(C#N)C(C)C(=O)N(C)C)n1 (centres undefined) | 5 | -9 | 17 | 4 | 7 | 45* | -10
NS(=O)(=O)c1ccc(N/N=C/c2ccc3c(c2)OCO3)c([N+](=O)[O-])c1 | -114 | -14 | -17 | -14 | -23 | 44* | 10
Cn1c(=O)c(-[n+]2ccccc2)c([O-])c2ccccc21 | 8 | -3 | -10 | 4 | -5 | -68 | .
O=C(NCc1ccc2c(c1)OCO2)C1CC(c2cccc(Br)c2)=NO1 (centres undefined) | -6 | 4 | -21 | -4 | -8 | 40* | 11
CC(Sc1n[nH]c(-c2ccccc2F)n1)C(=O)Nc1ccc(S(N)(=O)=O)cc1 (centres undefined) | -4 | 0 | -2 | 12 | -4 | 6 | .
N#Cc1c(C(F)(F)F)cc(-c2ccccc2)[nH]c1=O | 9 | 7 | -3 | 0 | -6 | -288 | .
CC(=O)OC1CCC2(C)C(=CCC3C2CCC2(C)C3CC3OC4(CCC(C)CN4)C(C)C32)C1 (centres undefined) | 17 | 30 | -8 | 4 | -8 | 51* | 13
O=C(c1ccc(Cl)cc1)N1CCN(c2ccc([N+](=O)[O-])c(NCc3cccnc3)c2)CC1 | -9 | 20 | -9 | -3 | 5 | 46* | 18
O=C(N/N=C/c1c[nH]c2ccccc12)c1ccccc1 | 0 | -14 | -16 | 2 | -18 | -46 | .
CC(=O)Nc1ccc(NC(=O)c2cc([N+](=O)[O-])cc([N+](=O)[O-])c2)cc1 | 0 | 7 | 23 | 0 | -3 | 12 | .
O=C(NC(=S)Nc1ccccc1[N+](=O)[O-])c1ccccc1 | -5 | 14 | -21 | -15 | -7 | 18 | .
SMILES | UBC13 polyUb | Apaf1 inhib | SENP6 inh | SENP7 block | SENP8 block-1 | SENP8 block-2 | SENP8 inh conf
Nc1cc([N+](=O)[O-])cc2oc(-c3ccccc3)cc12 | -146 | 17 | 20 | 13 | -4 | 36* | 19
C/C(=C\C(=O)c1cccnc1)Nc1ccc(O)cc1 | -9 | 5 | -7 | 11 | 1 | 84* | 16
COc1c(/C=N/Nc2ccc([N+](=O)[O-])cc2[N+](=O)[O-])c(C)nn1-c1ccccc1 | -87 | 14 | 1 | 7 | 1 | 62* | 24
Clc1c(CSc2nc3ccccc3o2)nc2sccn12 | 4 | -18 | 42 | 22 | 26 | 11 | .
O=C(OCC(=O)N1CCCC1)c1cccs1 | -2 | -4 | -2 | 4 | -3 | 48* | 19
CC(=O)c1ccc(OCC(O)CN2CCN(CC(O)COc3ccc(C(C)=O)cc3)CC2)cc1 (centres undefined) | 5 | -7 | -14 | -3 | -1 | 9 | .
Cc1cc(C)n(-c2cc(N3CCN(S(=O)(=O)c4ccc(C)c(C)c4)CC3)ccc2[N+](=O)[O-])n1 | -8 | 12 | 7 | 9 | -2 | 44* | 13
COc1ccc(C2c3[nH]c4ccccc4c3C[C@H]3C(=O)N(c4ccccc4C(=O)N4CCC[C@H]4C(=O)O)C(=O)N23)cc1 (some centres undefined) | -12 | -3 | -2 | -2 | 3 | 42* | 2
O=C1C2C3C=CC(CC3)C2C(=O)N1/N=C/c1ccc(O)cc1 (centres undefined) | -1 | -10 | -22 | 2 | -6 | 8 | .
Cc1ccc(NC(=O)c2ccc(N3CCOCC3)c([N+](=O)[O-])c2)cc1S(=O)(=O)N1CCOCC1 | -13 | 19 | -3 | 7 | -3 | 44* | 30
Cc1ccc(C(=O)NCC(=O)OCC(=O)N(CC(C)C)c2c(N)n(Cc3ccccc3)c(=O)[nH]c2=O)cc1 | 5 | 3 | 3 | 7 | -1 | 32* | 27
O=C(CSc1ccc(Br)cc1)Nc1ccccc1Oc1ccccc1 | 7 | 13 | -19 | 0 | -4 | 50* | 14
O=c1cc(-c2ccccc2)oc2ccccc12 | -1 | -1 | -11 | -1 | 5 | 43* | 19
CC(=O)c1c2c3c(c(Br)ccc3n(C)c1=O)C(=O)c1ccccc1-2 | -18 | 14 | 20 | -6 | 0 | 28 | .
CCNC(=O)O/N=C1\CCCCC1c1ccc([N+](=O)[O-])cc1[N+](=O)[O-] (centres undefined) | -20 | 4 | 15 | 3 | 2 | 41* | 48*
CN(C)c1ccc2nsnc2c1[N+](=O)[O-] | -36 | 0 | -13 | -2 | 2 | 43* | 2
N#C/C(=C\c1ccc([N+](=O)[O-])cc1)c1ccccn1 | 2 | 4 | 8 | 5 | -5 | 12 | .

Screens deposited in PubChem BioAssay by Sanford-Burnham Center for Chemical Genomics.
